In publication PMC5915676 (Cell chemical biology, 2016):
Substitutions are numbered along the chain they refer to. Entries after “also recorded” stand apart in the source; their conditions may differ. Like-named read-outs stand apart in the source and are kept apart here.

Tests used:
[1] = target: T1, PHGDH (Homo sapiens, UniProt O43175); assay: PHGDH enzyme assay coupled with PSAT1 reaction; format: biochemical
T1 sequence (O43175 1-533): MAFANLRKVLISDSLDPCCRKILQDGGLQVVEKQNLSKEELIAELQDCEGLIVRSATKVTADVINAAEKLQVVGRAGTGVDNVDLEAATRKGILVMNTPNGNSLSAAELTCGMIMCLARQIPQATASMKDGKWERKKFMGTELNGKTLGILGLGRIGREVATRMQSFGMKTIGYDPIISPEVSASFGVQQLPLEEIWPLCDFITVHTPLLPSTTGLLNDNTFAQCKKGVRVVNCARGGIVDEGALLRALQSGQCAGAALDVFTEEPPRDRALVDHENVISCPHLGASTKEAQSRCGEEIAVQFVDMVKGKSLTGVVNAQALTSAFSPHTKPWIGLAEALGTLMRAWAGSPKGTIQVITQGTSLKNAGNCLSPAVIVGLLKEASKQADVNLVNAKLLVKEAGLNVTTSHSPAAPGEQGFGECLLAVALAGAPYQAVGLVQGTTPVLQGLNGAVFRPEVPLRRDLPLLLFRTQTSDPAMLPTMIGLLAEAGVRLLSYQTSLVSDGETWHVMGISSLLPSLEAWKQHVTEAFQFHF
How it was run: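 Full-length human PHGDH and PSAT1 were His-purified from E. coli BL21(DE3) (pET21a(+)) by Ni-NTA then gel filtration. PHGDH activity was measured coupled to the upstream PSAT1 reaction. For cofactor competition, enzyme was preincubated 10 min at 25°C with NADH and compound, and Pser was added to start the reaction. For combinations, fixed first-compound levels (0–200 μM) were mixed with second-compound series (0–200 μM) and preincubated with enzyme.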

[2] = target: T2, PHGDH mutant T59A (Homo sapiens, UniProt O43175, T60A); assay: PHGDH enzyme assay, mutant T59A; format: biochemical; settings: read-out: IC50, PHGDH enzyme inhibition
T2 sequence (O43175 1-533 T60A): T1 sequence (O43175 1-533) with T60A
How it was run: (§1)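 Point mutants were made by QuikChange site-directed mutagenesis of pET-21a(+) wild-type human PHGDH and sequence-verified. Each was expressed in E. coli and purified like the wild type, then assayed for activity and inhibition in the same PSAT1-coupled PHGDH assay.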

[3] = target: T3, PHGDH mutant T56AK57A (Homo sapiens, UniProt O43175, K58A/T57A); assay: PHGDH enzyme assay, mutant T56AK57A; format: biochemical; settings: read-out: IC50, PHGDH enzyme inhibition
T3 sequence (O43175 1-533 T57A/K58A): T1 sequence (O43175 1-533) with T57A, K58A
How it was run: as §1

[4] = test system: MDA-MB-468 cells; assay: MTT cell viability assay; format: cell-based, human; settings: read-out: EC50, antitumor activity (cell viability), MDA-MB-468, 72 h
[5] = test system: HCC70 cells; assay: MTT cell viability assay; format: cell-based, human; settings: read-out: EC50, antitumor activity (cell viability), HCC70, 72 h
[6] = test system: MDA-MB-231 cells; assay: MTT cell viability assay; format: cell-based, human; settings: read-out: EC50 (cell viability), MDA-MB-231, 72 h
[7] = test system: ZR-75-1 cells; assay: MTT cell viability assay; format: cell-based, human; settings: selectivity, PHGDH amplified vs non-dependent line
[8] = test system: MCF-7 cells; assay: MTT cell viability assay; format: cell-based, human; settings: read-out: EC50 (cell viability), MCF-7, 72 h
[9] = test system: MCF-10A cells; assay: MTT cell viability assay; format: cell-based, human
[10] = test system: panel of cancer cell lines along with one immortalized human breast epithelial cell line; assay: MTT cell viability assay, cell line panel; format: cell-based
[11] = test system: SKOV3 GFP KO control cells; assay: 6-day proliferation assay; format: cell-based, human; settings: 50 μM PKUMDL-WQ-2201, 6 days
How it was run: (§2)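 SKOV3 control (sgRNA against GFP) and PHGDH knockout cells were used. Knockout was made by lentiCRISPR with an exon 8 sgRNA, puromycin selection and single-cell clones, and was western-validated. Cells were grown in RPMI-1640 with 10% FBS and plated at 10,000 cells/well in triplicate. After 24 h they received DMSO or compound, and viable cells were counted daily for 6 days by trypan-blue exclusion on a hemocytometer. Data are mean ± SEM, n=3 biological replicates, two-tailed Student's t-test.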

[12] = test system: SKOV3 PHGDH KO cells; assay: 6-day proliferation assay; format: cell-based, human; settings: 50 μM PKUMDL-WQ-2201, 6 days
How it was run: as §2

[13] = test system: serine biosynthesis pathway in SKOV3 GFP KO cells; assay: U-13C-glucose stable isotope labeling, LC-HRMS; format: cell-based, human
[14] = test system: MDA-MB-468 xenografts; assay: MDA-MB-468 xenograft mouse model; format: in vivo, NOD.CB17 Scid/J mice; settings: 20, 10 and 5 mg/kg/day IP, 30 days of drug delivery, vs vehicle
[15] = test system: MDA-MB-231 xenografts; assay: MDA-MB-231 xenograft mouse model; format: in vivo, NOD.CB17 Scid/J mice; settings: 20 mg/kg/day IP
[16] = Body weight of xenograft mice during treatment; format: in vivo; settings: over the course of the xenograft experiments
[17] = test system: MDA-MB-468 cells; settings: 30 μM, ref Mullarky et al., 2016, cited from earlier work
[18] = ref Mullarky et al., 2016; cited from earlier work
[19] = 37 μM PKUMDL-WQ-2101, 291 μM PKUMDL-WQ-2201, 24 h treatment

Question: Which results are given for `CCNC(=S)N/N=C/c1ccc(-c2ccc(C(=O)O)c(Cl)c2)o1` [PKUMDL-WQ-2201]?
Answer: combination effect on PHGDH inhibition (Combination Index) ([1]; PKUMDL-WQ-2101 kept at 25 μM, PKUMDL-WQ-2201 1 to 200 μM): synergistic interactions; combination effect on PHGDH inhibition (Combination Index) ([1]; PKUMDL-WQ-2202 kept at 25 μM, PKUMDL-WQ-2201 varied): antagonism; competition with cofactor NADH ([1]; compound 50 μM, NADH 5 to 40 μM): did not bound in the cofactor site; IC50 ([1]; read-out: IC50, PHGDH enzyme inhibition, WT PHGDH): 35.7 ± 8.6 µM; IC50 [2]: 69 ± 40 µM; IC50 [3]: > 300 µM; EC50 [4]: 6.9 µM; EC50 [5]: 10 µM; EC50 [6]: > 200 µM; fold more active in MDA-MB-468 and HCC70 than in ZR-75-1 [7]: 13- to 18 fold; EC50 [8]: > 200 µM; cytotoxic effects [9]: weak cytotoxic effects; bioactivity in the other three PHGDH non-amplified breast cancer cell lines ([10]; lines other than ZR-75-1): No bioactivities; EC50 ([10]; read-out: EC50 in PHGDH amplified breast cancer cells, serine-replete media): < 10 µM; cell growth [11]: suppressed; cell growth [12]: remained unaffected; m+2, m+6 and m+7 glucose labeling in UTP and ATP [13, 19]: decreases; m+2 glucose incorporation into glutathione [13, 19]: decreases in m+2; reduction of glucose incorporation into serine and glycine ([13]; about IC50 (37 μM PKUMDL-WQ-2101, 291 μM PKUMDL-WQ-2201), 24 h treatment): more than 50%; tumor growth [14]: substantial inhibitory effects; also recorded: significantly suppressed the growth of tumors; tumor growth [15]: neither PKUMDL-WQ-2101 nor PKUMDL-WQ-2201 affected tumor growth; body weight (tolerability) [16]: able to maintain normal body weight

Question: With CBR-5884 as the compound, how does the “inhibition of growth of MDA-MB-468 cells” value ([17]; serine-deplete media) read?
Answer: Its value is 80% to 90%.

Question: What about the “inhibition of growth of MDA-MB-468 cells” value ([17]; serine-replete media) of the same compound?
Answer: The value was 35% to 60%.

Question: And the “stability in mouse plasma” value [18]?
Answer: The value was “unstable in mouse plasma”.
